Screens (PubChem)
The list is not random: actives were taken first. Their share in the collection is about 1.4%.
CAL PDZ FP-1: inhibitors of human CAL PDZ peptide binding. purified CAL PDZ, TMR-peptide fluorescence polarization, 1 h. 330,000 tested, 0.02% active. Q9HD26. inhibition, % at 20 µM;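 active means highest replicate inhibition of at least 40%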;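 further: plate controls were DMSO neutral control wells for no effect and unlabeled competitor peptide control wells for full effect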
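Material: tagged CAL PDZ protein CerCALP, purified; buffer or medium: sodium phosphate/NaCl buffer pH 7.4 with TCEP, IgG, Thesit; also added: fluorescent TMR peptide probe; schedule: 1 h incubation at room temperature before polarization reading; technique: fluorescence polarization from S- and P-plane intensities, G-factor corrected; control set: unlabelled peptide and DMSO controls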
CAL PDZ FP-2: CAL PDZ (human) peptide binding inhibition; inhibition, % at 24.9 µM; Q9HD26; purified CAL PDZ, TMR-peptide fluorescence polarization, 1 h; 300,000 tested, 0.92% active;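 active means mean inhibition of at least 30% with at least half of replicates also reaching 30%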;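 further: 0% = DMSO neutral control and 100% = excess unlabeled competitor peptide PRC23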
ARNT-TACC3 inh: disrupts binding between human ARNT and TACC3 | Q9Y6A5 | inhibition, % at 9.99 µM | AlphaScreen His-ARNT PAS-B/GST-TACC3 binding, luminescence; TACC3 fragment carries E629A point mutation | 390,000 tested, 0.66% active;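 active means mean inhibition of replicates at least 50% and at least half of replicates each reaching 50%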;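 further: 0% = complete ARNT plus TACC3 wells and 100% = ARNT alone without TACC3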
Dyrk1A ADPGlo: blocks rat Dyrk1A kinase activity; Q63470; 310,000 tested, 0.43% active; ADP-Glo luminescence, NFATc1 peptide; inhibition, % at 12.5 µM; in the data active means inhibition above about 50%;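 further: plate controls were vehicle with enzyme for no effect and no enzyme for full effect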
An asterisk follows results filed as active; . = no result given; + = active, no number.

SMILES | CAL PDZ FP-1 | CAL PDZ FP-2 | ARNT-TACC3 inh | Dyrk1A ADPGlo
O=C(CCc1c[nH]c2ccccc12)NCCc1ccc(Cl)cc1 | -1.5 | 36.5* | 2.2 | 10.2
CCCCC(=O)NC(=S)NNC(=O)CCc1ccccc1 | -1.9 | -3.2 | 29.2* | -2.0
COc1ccccc1C(=O)N/N=C(\C)CC(=O)Nc1ccc(Cl)cn1 | -0.7 | 65.2* | 3.8 | 1.0
O=C(NCCCN1CCOCC1)C(=O)NCC1OCCN1S(=O)(=O)c1ccc(F)cc1 (configuration not stated) | -3.3 | -3.9 | 8.7 | -3.5
CC(C)(C)c1cc(C(=O)NNc2cccc(Cl)c2)n(Cc2ccccc2)n1 | -0.5 | 65.9* | 4.9 | 2.3
C#CCOCCOCCOCCNc1nc(N2CCN(C(=O)[C@H](Cc3ccc(O)cc3)n3cc([C@@H](N)C(C)CC)nn3)CC2)nc(N2CCN(C(=O)[C@H](CCCCN)n3cc([C@@H](N)CO)nn3)CC2)n1 (some centres not stated) | -0.5 | -2.8 | 46.2* | 3.8
O=[N+]([O-])c1ccc(S(=O)(=O)N2CCSC2c2ccco2)cc1 (configuration not stated) | -0.9 | 1.2 | 2.0 | -1.1
C[C@@H]1CN([C@@H](C)CO)C(=O)c2cccc(NS(=O)(=O)c3ccc(Cl)cc3)c2O[C@@H]1CN(C)Cc1ccncc1 | . | . | 0.1 | .
CNC[C@H]1Oc2c(NC(=O)NC3CCCCC3)cccc2C(=O)N([C@H](C)CO)C[C@H]1C | . | . | -1.5 | .
COCC#Cc1cnc2c(c1)C(=O)N([C@@H](C)CO)C[C@H](C)[C@H](CN(C)C(=O)c1cnccn1)O2 | . | . | 11.2 | .
C[C@@H]1CN([C@@H](C)CO)C(=O)c2cccc(NS(C)(=O)=O)c2O[C@@H]1CN(C)C(=O)Nc1ccc2c(c1)OCO2 | . | . | + | .
CCOC(=O)C1CCCN(C2=NC(=O)/C(=C/c3ccc(OC)cc3)S2)C1 (configuration not stated) | -2.4 | -1.2 | -3.6 | 16.5
CCCCNC(=O)Nc1ccccc1Br | -0.7 | 1.3 | -16.6 | -2.0
C[C@@H]1CCCCO[C@@H](CN(C)C(=O)c2ccccc2)[C@@H](C)CN([C@@H](C)CO)C(=O)c2cc(NC(=O)Nc3ccc(C(F)(F)F)cc3)ccc2O1 | . | . | -0.5 | .
C[C@@H]1CN([C@@H](C)CO)C(=O)c2cccc(NC(=O)NC3CCCCC3)c2O[C@H]1CN(C)C(=O)Nc1ccc(F)cc1 | . | . | -2.7 | .
Cc1ccc(-c2ccc3c(c2)O[C@@H](CN(C)C(=O)CN(C)C)[C@H](C)CN([C@@H](C)CO)S3(=O)=O)cc1 | . | . | 4.5 | .
CNC[C@H]1Oc2c(NC(=O)Nc3ccc4c(c3)OCO4)cccc2C(=O)N([C@H](C)CO)C[C@H]1C | . | . | -1.1 | .
Cc1nn(-c2ccccc2)c(C)c1C(=O)Nc1nnc(-c2ccco2)o1 | -1.6 | -1.4 | 48.6* | 4.2
CCn1nc(C(=O)NNS(=O)(=O)c2ccc(C)cc2)c2ccccc2c1=O | 1.1 | -3.3 | 67.7* | -5.6
COc1ccccc1N1CCN(CCCCN2C(=O)C3CCCCN3C2=O)CC1 (configuration not stated) | 1.2 | 0.0 | -7.3 | -1.5
CSc1nc2sc3c(c2c(=O)n1C)CCC3 | -0.8 | 71.5* | -11.1 | 0.0
C[C@H](CO)N1C[C@H](C)[C@H](CN(C)C(=O)C2CCCCC2)Oc2cc(C3=CCCCC3)ccc2S1(=O)=O | . | . | 1.7 | .
O=C1NCCCc2c1oc1cc(Br)c(O)c(Br)c21 | -1.2 | 9.6 | 20.3 | 66.0*
O=C(NC1CCCCC1)N[C@@H]1CC[C@H](CC(=O)N2CCOCC2)O[C@@H]1CO | . | . | -0.9 | .
Cc1cc(C(=O)NNC(=O)c2ccc(C(F)(F)F)cc2)no1 | -0.1 | 59.6* | -3.9 | 2.4
SMILES | CAL PDZ FP-1 | CAL PDZ FP-2 | ARNT-TACC3 inh | Dyrk1A ADPGlo
CCCNC(=O)[C@@H]1[C@@H](CO)[C@@H]2Cn3c(cccc3=O)[C@@H]2N1C(=O)C1CCCC1 | . | . | -4.0 | .
Nc1c(N2CCCC2)cc(Cl)c2nonc12 | 1.7 | -0.6 | 37.3* | -5.3
N#Cc1c(C(F)(F)F)cc(-c2ccccc2)[nH]c1=O | -2.4 | 36.4* | -3.6 | 10.6
Cc1noc(C)c1NC(=O)N(C)C[C@@H]1Oc2ccc(NS(=O)(=O)c3ccc(Cl)cc3)cc2CC(=O)N([C@@H](C)CO)C[C@H]1C | . | . | -11.6 | .
O=C(c1ccc(F)cc1F)N1CCN(S(=O)(=O)c2ccc3c(c2)OCCO3)CC1 | -1.0 | 30.7* | -1.8 | .
O=S(=O)(c1ccc(Cl)cc1)N1CCSC1c1ccco1 (configuration not stated) | 13.9 | 164.4* | 29.7 | 5.6
COc1ccc(C(=O)NC(=S)N2CCNC(=O)C2)cc1Br | -1.6 | -1.5 | -1.4 | 6.8
CNC(=O)Cn1nc(C)c(S(=O)(=O)N2CCOCC2)c1C | -0.9 | 49.9* | . | -3.6
O=C(C[C@H]1C=C[C@@H](NS(=O)(=O)c2ccc(F)cc2)[C@H](CO)O1)N1CCN(c2ccccc2)CC1 | . | . | -0.2 | .
CCCn1c(SCC(=O)Nc2cc(Cl)ccc2Cl)n[nH]c1=O | -1.2 | 52.0* | -4.1 | .
COc1ccc(OC)c(NC(=O)CC2SC(=N)N(c3ccccc3)C2=O)c1 (configuration not stated) | 0.1 | + | -0.8 | -5.4
